Bioassay records (PubChem)
This is a sample that favours compounds with a hit; in the whole collection about 2.8% have one here.
SIRT5 inh = inhibitors of human sirtuin-5 desuccinylase. Purified SirT5, succinyl-peptide AMC, trypsin-coupled fluorescence. hit rate 1.1% among 330,000. inhibition, % at 15 µM. Q9NXA8. AID 652115; in the data active = inhibition above about 15%; inconclusive = no clear call, values can overlap the other calls
DENV2 CPE = protects cells from dengue virus 2 cytopathic effect | DENV2-infected cells, cytopathic effect rescue, plate reader | CPE inhibition, % at 9.99 µM | hit rate 1.7% among 350,000 | AID 651640; in the data active = CPE inhibition above about 20%, passing the limit was not always enough; inconclusive = no clear call, values can overlap the other calls; tested in BHK-21 cells;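 note: 0% = median of neutral control wells and 100% = median of positive control wells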
E-selectin induc = E-selectin induction on HUVECs. HUVEC E-selectin immunofluorescence imaging; normalized: neutral wells 0, TNF-alpha wells 100. AID 686992. P16581. activation, % at 7.58 µM. hit rate 0.37% among 260,000;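 active = mean E-selectin-positive cell signal at least 10% of the positive control, reached in at least 60% of replicates, without over 20% cell loss; inconclusive = no rule given, readout overlaps actives, possibly toxicity-flagged; inactive = the rest, including those meeting only one limit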
Target sequence (P16581 whole entry, looked up): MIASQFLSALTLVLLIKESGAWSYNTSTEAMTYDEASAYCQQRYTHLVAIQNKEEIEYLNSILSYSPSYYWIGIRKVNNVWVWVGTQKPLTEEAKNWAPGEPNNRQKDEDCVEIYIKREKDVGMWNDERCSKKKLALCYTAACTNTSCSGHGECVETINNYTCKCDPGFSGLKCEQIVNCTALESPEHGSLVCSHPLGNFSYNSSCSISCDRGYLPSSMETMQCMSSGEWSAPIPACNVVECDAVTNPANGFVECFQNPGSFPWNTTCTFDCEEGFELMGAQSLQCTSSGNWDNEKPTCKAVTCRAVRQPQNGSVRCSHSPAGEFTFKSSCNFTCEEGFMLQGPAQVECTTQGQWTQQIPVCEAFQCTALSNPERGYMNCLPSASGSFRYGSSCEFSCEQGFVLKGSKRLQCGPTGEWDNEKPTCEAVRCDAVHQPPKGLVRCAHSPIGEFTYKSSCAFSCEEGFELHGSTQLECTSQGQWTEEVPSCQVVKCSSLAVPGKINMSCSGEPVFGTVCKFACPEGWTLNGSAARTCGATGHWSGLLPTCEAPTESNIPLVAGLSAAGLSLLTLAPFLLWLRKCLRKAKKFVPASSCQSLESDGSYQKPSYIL
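Material: HUVEC primary endothelial cells; Amount: 3,000 cells per well; Dosing: single concentration; Medium: EGM-2 growth medium on 0.1% gelatin-coated wells; Read-out basis: percent E-selectin-positive cells; Signal: immunofluorescence imaging; Control set: TNF-alpha, DMSO.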
An asterisk follows results filed as active; ? = inconclusive; nt = no result given; ! = a repeat was not active.

SMILES	SIRT5 inh	DENV2 CPE	E-selectin induc
COc1ccc(C(=O)Nc2ccc3c(c2)C(=O)N(C)C[C@@H](OC)[C@@H](C)CN(C(C)=O)[C@@H](C)CO3)cc1	-2	1	0
COCCNC(=O)C[C@@H]1CC[C@H](NC(=O)NC2CCCC2)[C@@H](CO)O1	0	22*	1
Nc1nc(SCC(=O)Nc2ccc([N+](=O)[O-])cc2)[nH]c(=O)c1NC(=O)c1ccc(Br)o1	2	20*	1
COCC#Cc1cnc2c(c1)C(=O)N([C@@H](C)CO)C[C@@H](C)[C@@H](CN(C)S(=O)(=O)c1ccccc1)O2	-4	?	-1
Cc1ccc(S(=O)(=O)N2CCOCC2)cc1C(=O)Nc1cccc(C(=O)NC2CC2)c1	-3	-9	0
C[C@@H]1CCCCO[C@H](CN(C)S(=O)(=O)c2ccc(Cl)cc2)[C@H](C)CN([C@@H](C)CO)C(=O)c2cc(NS(=O)(=O)c3ccc(F)cc3)ccc2O1	22*	-11	nt
C[C@H](CO)N1C[C@H](C)[C@@H](CN(C)C(=O)C2CC2)Oc2cc(-c3ccccc3F)ccc2S1(=O)=O	-4	-3	0
O=C(O)c1ccc(N2C(=O)/C(=C/C=C/c3ccccc3)SC2=S)cc1	5	0	nt
COc1ccccc1-c1ccc2c(c1)O[C@@H](CN(C)C)[C@@H](C)CN([C@H](C)CO)S2(=O)=O	-10	8	1
CC(C)C[C@@H]1NC(=O)[C@H]2C[C@@H](C(=O)NCCCCCNC(=O)CS)[C@@H](c3cccc(OCCO)c3)N2C1=O	-3	21*	nt
C[C@@H](NC(=O)C[C@@H]1C=C[C@H](NC(=O)Cc2ccccn2)[C@@H](CO)O1)c1ccccc1	-2	5	1
Cc1noc(C)c1S(=O)(=O)Nc1ccc2c(c1)C(=O)N([C@@H](C)CO)C[C@H](C)[C@H](CN(C)C(=O)CCC(F)(F)F)OCCCC[C@H](C)O2	6	34*	0
COc1ccc2c3c([nH]c2c1)[C@H](CO)N(Cc1ccccc1OC)CC31CN(S(C)(=O)=O)C1	nt	?	0
COc1cccc(-c2ccc([C@H]3[C@@H](CO)N4C(=O)CNC[C@@H]34)cc2)c1	0	-4	0
CO[C@@H]1CN(C)C(=O)c2ccc(NC(=O)c3nc4ccccc4s3)cc2OC[C@@H](C)N(Cc2cccnc2)C[C@@H]1C	nt	nt	0
O=C(C[C@@H]1C[C@@H]2c3cc(NC(=O)Nc4ccc(C(F)(F)F)cc4)ccc3O[C@@H]2[C@@H](CO)O1)NCc1cc(F)ccc1F	3	-1	7
COc1ccc2c3c(n(C)c2c1)[C@@H](CO)N(Cc1ccccc1Cl)CC31CN(C(=O)CC2CC2)C1	12	14	0
O=C(O)c1ccc(O)cc1O	nt	67*	nt
C[C@H](CO)N1C[C@H](C)[C@H](CN(C)Cc2ccc(C(=O)O)cc2)Oc2ncc(C#CCN(C)C)cc2C1=O	1	-5	0
COc1ccc(NC(=O)N[C@@H]2CC[C@@H](CCn3cc(-c4ccccc4)nn3)O[C@@H]2CO)cc1	8	19	5
CCC(=O)N1C[C@H](C)[C@H](OC)CN(C)C(=O)c2ccc(NC(=O)c3cc(C)on3)cc2OC[C@H]1C	nt	nt	0
Cc1ccc(S(=O)(=O)N(C)C[C@H]2OCCCC[C@@H](C)Oc3ccc(NC(=O)Nc4cccc5ccccc45)cc3C(=O)N([C@H](C)CO)C[C@@H]2C)cc1	1	?	1
CCN(CC)CCNC(=O)CNC(=S)N(CCCN1CCOCC1)Cc1cccs1	4	1	0
Cc1noc(C)c1NC(=O)Nc1cccc2c1O[C@H](CN(C)Cc1ccccc1)[C@H](C)CN([C@@H](C)CO)C2=O	-9	-4	0
C[C@@H]1CN([C@@H](C)CO)C(=O)Cc2cc(NC(=O)CCCCCC(=O)Nc3ccccc3N)ccc2O[C@@H]1CN(C)Cc1ccc(C(F)(F)F)cc1	1	96*	0
SMILES	SIRT5 inh	DENV2 CPE	E-selectin induc
Cc1ccc(/C=N/Nc2nc(N3CCOCC3)nc(N3CCOCC3)n2)o1	4	-4	0
COCC(=O)Nc1ccc2c(c1)[C@@H]1C[C@H](CC(=O)NCCc3ccccc3)O[C@H](CO)[C@@H]1O2	0	3	0
C[C@@H]1CN([C@@H](C)CO)C(=O)c2cc(NS(=O)(=O)c3ccc(F)cc3)ccc2O[C@@H]1CN(C)C(=O)Nc1ccccc1	0	36*	0
O=S(=O)(c1ccccc1F)N1CC[C@@H]2[C@@H](CO)Nc3ccc(-c4cccc(F)c4)cc3[C@@H]21	6	-19	-1
CCCCC(=O)Nc1cc([N+](=O)[O-])ccc1Cl	-1	23*	6
CC(C)C#Cc1ccc([C@@H]2[C@H](CO)N3C(=O)CN(C(=O)C4CCCCC4)C[C@@H]23)cc1	24*	7	0
CO[C@H]1CN(C)C(=O)c2cc(NC(=O)C3CCOCC3)ccc2OC[C@H](C)N(C)C[C@H]1C	-2	-1	0
CC(C)C(=O)Nc1ccc2c(c1)C(=O)N(C)[C@H]1CC[C@@H](CC(=O)NCc3ccccc3)O[C@@H]1CO2	12	32*	0
CC(C)NC(=O)N(C)C[C@@H]1OCCCC[C@@H](C)Oc2ccc(NC(=O)Nc3ccc(F)cc3)cc2C(=O)N([C@@H](C)CO)C[C@H]1C	1	-1	0
C[C@H]1CCCCO[C@@H](CN(C)S(=O)(=O)c2ccc(Cl)cc2)[C@@H](C)CN([C@@H](C)CO)C(=O)c2cc(NS(=O)(=O)c3ccc(F)cc3)ccc2O1	-2	5	nt
CN(C)CC(=O)N1[C@H](CO)[C@@H](c2ccc(C#CC3CCCC3)cc2)[C@@H]1C#N	2	34*	1
CO[C@H]1CN(C)C(=O)c2ccc(NS(=O)(=O)c3ccccc3)cc2OC[C@H](C)N(Cc2cccnc2)C[C@@H]1C	2	8	0
CC(C)C#Cc1cnc2c(c1)C(=O)N([C@@H](C)CO)C[C@@H](C)[C@H](CN(C)Cc1cncnc1)O2	-2	17	0
O=C(C[C@H]1CC[C@@H]2[C@H](COC[C@@H](O)CN2Cc2nccs2)O1)NCc1ccccc1F	0	-7	0
N=C1/C(=C/c2ccco2)C(=O)N=C2SC(CC(=O)N3CCCC3)=NN12	20*	6	6
NC(=S)N=Nc1c(O)n(Cc2ccccc2)c2ccccc12	6	63*	nt
Cc1cccc(C)c1-n1nnnc1C1(C)CCC(=O)N1Cc1ccco1 (centres undefined)	-3	5	11
C[C@@H]1CN([C@@H](C)CO)C(=O)Cc2cc(NS(C)(=O)=O)ccc2O[C@H]1CN(C)C(=O)Nc1ccc2c(c1)OCO2	3	-3	-2
C[C@@H]1CN([C@@H](C)CO)C(=O)c2c(c3ccccc3n2C)-c2ccccc2CO[C@H]1CN(C)S(=O)(=O)c1ccc([N+](=O)[O-])cc1	-9	?	0
C[C@@H]1CN([C@@H](C)CO)S(=O)(=O)c2ccc(-c3cccc(C(=O)N(C)C)c3)cc2O[C@H]1CN(C)Cc1ccc2c(c1)OCO2	19*	4	nt
CCNC(=O)C[C@@H]1CC[C@H]2[C@@H](COc3ccc(NC(=O)c4ccc(F)c(F)c4)cc3C(=O)N2C)O1	0	-3	0
